Screening results deposited in PubChem by several laboratories.
C8 TRAIL sens: caspase-8 TRAIL sensitization; NB7+C8 cells + TRAIL, ATPlite viability luminescence; inhibition (viability loss, TRAIL sensitization), % at 10 µM; 360,000 compounds, 1% hits;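 active = compounds causing at least 50% loss of cell viability in the single-dose screen, relative to plate controls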
HSP90 inh: blocks HSP90-mediated luciferase refolding in reticulocyte lysate; inhibition, % at 5.6 µM; 290,000 compounds, 0.91% hits; AID 1789; Rabbit reticulocyte lysate, luciferase refolding luminescence, 3 h;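 active = inhibition above the screen-wide mean plus 3 SD, computed separately per campaign, cut at about 16% in these data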;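 note: inhibitors lower the luminescence because luciferase stays unfolded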
FLuc stim CS: firefly luciferase counter-screen for stimulation assays. P08659. ATPlite luciferase biochemical, luminescence, 10 min; 0 = ATP-free wells, 1 = DMSO control. activation factor at 10 µM. 200,000 tested, under 10 active;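 active = luciferase activation factor, scaled between plate controls, of at least 2 with compound at 10 µM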
Target sequence (P08659 whole entry, looked up): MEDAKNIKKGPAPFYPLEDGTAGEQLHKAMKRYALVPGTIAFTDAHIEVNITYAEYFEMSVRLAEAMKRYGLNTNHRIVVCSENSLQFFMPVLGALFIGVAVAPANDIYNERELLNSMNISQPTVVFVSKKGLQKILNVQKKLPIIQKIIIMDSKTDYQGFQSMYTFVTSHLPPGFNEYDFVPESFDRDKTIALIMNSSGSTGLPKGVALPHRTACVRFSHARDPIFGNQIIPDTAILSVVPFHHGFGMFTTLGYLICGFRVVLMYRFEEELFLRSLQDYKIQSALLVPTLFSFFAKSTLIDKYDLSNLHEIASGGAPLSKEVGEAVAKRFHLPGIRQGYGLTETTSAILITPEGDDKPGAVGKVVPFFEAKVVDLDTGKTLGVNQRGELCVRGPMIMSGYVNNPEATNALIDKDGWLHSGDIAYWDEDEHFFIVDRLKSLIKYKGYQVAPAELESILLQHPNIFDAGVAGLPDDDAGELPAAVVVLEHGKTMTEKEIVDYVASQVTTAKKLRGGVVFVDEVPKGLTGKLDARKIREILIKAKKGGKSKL
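Assay system: Luciferase/luciferin detection reagent, cell-free biochemical luciferase assay / Also added: ATP substrate / Schedule: 10 min at ambient temperature / Measured by: luminescence measurement of luciferase light output / Benchmarks: low control with PBS replacing ATP, high control enzyme plus ATP without compound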
FLuc inh counter: inhibits firefly luciferase, flagging false hits in luciferase inhibition screens. ATPLite firefly luciferase biochemical luminescence, 10 min. inhibition, % at 10 µM. P08659. 200,000 compounds, 1.5% hits;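 active = inhibition above about 50% when tested at 10 µM, limit read from the data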
PPC-1+TRAIL kill: PPC-1 cancer cell killing with TRAIL present | PPC-1 cells + TRAIL, ATPLite viability luminescence | cell killing (% activity), % at 4 µM or 5 µM | 220,000 compounds, 0.41% hits;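 active = cell killing above 50% in the first pass at 4 µM, then a duplicate retest at 5 µM averaging 50% or more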
STAT3 inh-1: STAT3 signaling inhibition; U3A cells, IL-6 STAT3-luciferase reporter, luminescence; host cell line lacks STAT1; inhibition, % at 5.5 µM; 190,000 compounds, 0.89% hits; AID 862;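 active = inhibition above the mean inhibition across all screened compounds plus 3 SD, cut at about 44% in these data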
STAT3 inh-2: STAT3 inhibition, confirmation assay. U3A cells, IL-6 STAT3 luciferase reporter, luminescence; cell line lacks STAT1. shares compounds with STAT3 inh-1. inhibition, % at 5.7 µM. 1,200 compounds, 45% hits;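 active = inhibition above the hit cutoff computed for the primary STAT3 screen, cut at about 44% in these data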
NFkB inh STAT3ct: NF-kappaB inhibition in STAT3 inhibitor counter-screen. HEK293T NF-kB luciferase reporter, TNF-alpha induced. inhibition, % at 5.7 µM. 1,200 compounds, 36% hits. shares compounds with STAT3 inh-1;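 active = inhibition above the mean of solvent-only control wells plus 3 SD, cutoff set per campaign, cut at about 13% in these data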
STAT1 inh STAT3c: STAT1 inhibition in STAT3 inhibitor counter-screen | shares compounds with STAT3 inh-1 | inhibition, % at 5.7 µM | 1,200 compounds, 27% hits | NIH 3T3 STAT1-luciferase reporter, IFN-gamma induced, luminescence | AID 1317;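 active = inhibition above the mean plus 3 SD of solvent-only control wells, limit set per screening run, cut at about 16% in these data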
PPC1 cytotox: kills PPC-1 cells; shares compounds with PPC-1+TRAIL kill; PPC-1 viability, ATPlite luminescence, overnight; cytotoxicity, % at 5 µM; 1,200 compounds, 50% hits; AID 1447;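 active = reconfirmed compounds whose average cytotoxicity reaches 50% or more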
HSP90 confirm: HSP90 inhibition, confirmation assay | shares compounds with HSP90 inh | 2,300 compounds, 64% hits | rabbit reticulocyte lysate, luciferase refolding luminescence, 3 h | inhibition, % at 5.9 µM; in the data active = inhibition above about 18%
FLuc counter: counter-screen for HSP90 inhibitors: inhibitors of firefly luciferase | 2,300 compounds, 48% hits | purified native firefly luciferase, luminescence | shares compounds with HSP90 inh | inhibition, % at 5.9 µM;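 active = inhibition above the mean inhibition of all tested sample wells plus 3 SD, cut at about 10% in these data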
Numbers stand for hits; i = inactive; nt = no result given. Compounds with a hit are over-represented: about 2.2% of the library has one in this group of screens.

SMILES	C8 TRAIL sens	HSP90 inh	FLuc stim CS	FLuc inh counter	PPC-1+TRAIL kill	STAT3 inh-1	others
O=C1NC(=O)C(Cc2ccccc2)(Cc2ccccc2)C(=O)N1	i	nt	nt	nt	nt	nt
COc1ccc(C2SCC(=O)Nc3c2c(C)nn3C2CCOC(C)(C)C2)cc1 (stereo not given)	i	19.9	i	i	i	i	HSP90 confirm=i;FLuc counter=i
CSCCC(c1nnnn1C(C)(C)C)N1CCC2(CC1)C(=O)NCN2c1ccccc1 (stereo not given)	i	nt	nt	nt	nt	nt
CCOC(=O)c1c(C)n(Cc2ccccc2)c2ccc(OCC(O)CN3C(=O)CNC3=O)cc12 (stereo not given)	i	i	i	i	i	i	PPC1 cytotox=i
CCOC(=O)c1ccc(NC(=O)C2C3C=CC(O3)C2C(=O)O)cc1 (stereo not given)	nt	35.2	i	i	i	i	HSP90 confirm=i;FLuc counter=i
CCOC(=O)CNC(=O)N1Cc2ccccc2-n2nncc2C1	i	nt	nt	nt	nt	nt
c1ccc(CNCCc2c[nH]c3ccccc23)cc1	i	i	nt	nt	nt	nt
CC(C)(C)n1cc(C(=O)c2ccc3ccccc3c2O)cn1	50.3	49.2	i	68.8	i	64.8	STAT3 inh-2=i;NFkB inh STAT3ct=i;STAT1 inh STAT3c=i;HSP90 confirm=59.8;FLuc counter=58.0
CCOC(=O)[C@]12Cc3c(cc(OC)c(OC)c3OC)[C@H]1N(CCC(=O)OC)C(=O)c1ccccc12	i	nt	nt	nt	nt	nt
O=c1c2ccccc2nc(/C=C/c2ccc(F)cc2)n1-c1ccccn1	nt	26.4	nt	nt	i	nt	HSP90 confirm=i;FLuc counter=i
O=C1NC(=O)C(Nc2ccccc2)C(=O)N1	i	nt	nt	nt	nt	nt
Cn1cccc1CN1CCN(C(=O)COc2ccccc2)CC1	i	i	i	i	i	i
CS(=O)(=O)c1ccc(C2=C(CNC(=O)c3nccs3)[C@H]3CC[C@@H](C2)N3Cc2ccco2)cc1	i	nt	nt	nt	nt	nt
C/C=C(\C)C(=O)OC1C(C)=C2C(C1OC(=O)CCCCC)C(C)(OC(C)=O)CC(OC(=O)CCC)C1(O)C2OC(=O)C1(C)O (stereo not given)	nt	nt	nt	nt	56.6	nt	PPC1 cytotox=54.4
CN1CCN(C(=O)COc2ccc(-c3nc4ccccc4s3)cc2)CC1	91.7	47.7	i	96.4	91.8	85.2	PPC1 cytotox=91.2;HSP90 confirm=71.7;FLuc counter=69.0
C[C@H]1C[C@@H](C)C(=O)[C@@H]([C@H](O)CC2CC(=O)NC(=O)C2)C1	i	i	i	i	i	nt	PPC1 cytotox=i
Cc1cccc(C)c1-n1nnnc1C(c1ccccc1OC(F)(F)F)N1CCC(n2c(=O)[nH]c3ccccc32)CC1 (stereo not given)	i	nt	nt	nt	nt	nt
c1ccc(-c2cc(-c3ccccc3)[n+](-c3ccccc3)c(-c3ccccc3)c2)cc1	75.2	i	nt	nt	i	nt	PPC1 cytotox=i
C=CCn1c(O)c(/C(C)=N/N2CCN(C)CC2)c(=O)[nH]c1=O	i	22.0	nt	nt	i	nt	HSP90 confirm=i;FLuc counter=i
O=c1[nH]c(=S)[nH]c(O)c1N=Nc1ccc(S(=O)(=O)N2CCOCC2)cc1	i	i	nt	nt	i	nt
C[C@H]1O[C@@H](O[C@H]2[C@@H](O)C[C@H](O[C@H]3[C@@H](O)C[C@H](O[C@H]4CC[C@@]5(C)[C@H](CC[C@@H]6[C@@H]5CC[C@]5(C)[C@@H](C7=CC(=O)OC7)CC[C@]65O)C4)O[C@@H]3C)O[C@@H]2C)C[C@H](O)[C@@H]1O	nt	i	i	i	73.8	82.8	STAT3 inh-2=81.1;NFkB inh STAT3ct=i;STAT1 inh STAT3c=i;PPC1 cytotox=73.1
O=C(O)C1C2CCC(O2)C1C(=O)Nc1ccc(F)c(F)c1 (stereo not given)	i	i	nt	nt	nt	nt
O=C1NCN(c2ccccc2)C12CCN(C(c1nnnn1C1CCCCC1)C1CC1)CC2 (stereo not given)	i	nt	nt	nt	nt	nt
C=CCNC(=O)c1c(N)n(Cc2ccco2)c2nc3ccccc3nc12	i	i	i	i	i	i
O=C(NC(=S)N1CC1)c1ccccc1	i	nt	nt	nt	nt	nt
SMILES	C8 TRAIL sens	HSP90 inh	FLuc stim CS	FLuc inh counter	PPC-1+TRAIL kill	STAT3 inh-1	others
CN(C)C(=O)Oc1ccc(OCc2nc3ccccc3[nH]2)cc1	68.3	27.3	i	80.0	i	57.5	STAT3 inh-2=i;NFkB inh STAT3ct=i;STAT1 inh STAT3c=i;HSP90 confirm=52.0;FLuc counter=31.4
C[n+]1c(-c2ccccc2)c2cc(N)ccc2c2ccc(N)cc21	i	38.9	nt	nt	nt	nt	HSP90 confirm=i;FLuc counter=i
CCOC(=O)c1cc2cc(OC)ccc2n1C1CCN(Cc2ccccc2)CC1	i	nt	nt	nt	nt	nt
CCCCn1c(NS(=O)(=O)c2ccccc2)c(C(=O)OCC)c2nc3ccccc3nc21	i	18.1	i	i	i	i	HSP90 confirm=i;FLuc counter=i
Cn1ncnc2c(=O)n(C)c(=O)nc1-2	96.0	nt	i	i	89.3	nt	PPC1 cytotox=90.3
CCC1(CCC(C)C)C(=O)NC(=O)N(c2ccccc2)C1=O (stereo not given)	i	nt	nt	nt	nt	nt
CC1C(=O)CC2(C(C)C)CC12 (stereo not given)	i	nt	nt	nt	nt	nt
COc1ccc(OCCOc2cccc(C=C3C(=O)NC(=O)NC3=O)c2)cc1	nt	24.9	nt	nt	nt	nt	HSP90 confirm=44.9;FLuc counter=30.4
C=CCOC(=O)c1ccccc1N	i	nt	nt	nt	nt	nt
CNC(=O)Oc1ccc(-c2cn3cc(Cl)ccc3n2)cc1	83.7	i	i	93.2	54.6	84.0	STAT3 inh-2=68.0;NFkB inh STAT3ct=20.6;STAT1 inh STAT3c=i
CC(=O)N1Cc2cnnn2-c2ccccc2C1C#N (stereo not given)	i	nt	nt	nt	nt	nt
O=c1[nH]c(=S)[nH]c(O)c1N=Nc1ccc2c(c1)OCCO2	55.8	i	nt	nt	73.5	nt	PPC1 cytotox=72.9
Cn1nc(-c2ccc(OCC(=O)N3CCN(Cc4ccccc4)CC3)cc2)c2ccccc2c1=O	i	i	i	i	i	59.6	STAT3 inh-2=48.7;NFkB inh STAT3ct=19.5;STAT1 inh STAT3c=17.0
O=c1[nH]c(=O)n(CCC2=CCCCC2)c(O)c1C=NC1CCN(Cc2ccccc2)CC1	i	i	i	i	i	62.5	STAT3 inh-2=69.3;NFkB inh STAT3ct=29.5;STAT1 inh STAT3c=i
CC(C)(C)n1cc(C(=O)c2ccccc2OCCCF)cn1	i	i	nt	nt	nt	nt
CN1CCN(Cc2ccc3ccccc3c2)CC1	i	i	nt	nt	nt	nt
CN1C2CCC1/C(=C/c1ccccn1)C(=O)/C2=C\c1ccccn1	85.9	i	i	i	i	52.7	STAT3 inh-2=i;NFkB inh STAT3ct=i;STAT1 inh STAT3c=i
O=C(c1cc(Cl)cc(Cl)c1)N1Cc2ccccc2-n2nncc2C1	i	nt	nt	nt	nt	nt
Nc1ccccc1C(=O)OCCOc1ccccc1	i	i	i	i	i	57.6	STAT3 inh-2=i;NFkB inh STAT3ct=i;STAT1 inh STAT3c=i
C=CCNC(=S)N1Cc2cc(Br)ccc2-n2nncc2C1	i	nt	nt	nt	nt	nt
